In ChEMBL document CHEMBL3108666, “Cytotoxic and protein kinase inhibiting nakijiquinones and nakijiquinols from the sponge Dactylospongia metachromia” (J Nat Prod, 2014):
Calls of active or inactive are those of the source. No cut-off for these calls is given here.

Key:
[1] = target: T1, Vascular endothelial growth factor receptor 2 (Homo sapiens, UniProt P35968); test: Inhibition of recombinant VEGFR2 (unknown origin) using poly(Glu,Tyr)4:1 as substrate assessed as incorporation of [gamma-33P]-ATP into substrate at 10 uM by radiometric assay
Outline: (§1)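 Radiometric 33PanQinase format: recombinant kinase incubated with [γ-33P]ATP plus unlabeled ATP and kinase substrate; substrate-incorporated label measured by FlashPlate counting; compounds screened at 10 μM each across a 16-kinase panel.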

[2] = target: T2, Proto-oncogene tyrosine-protein kinase Src (Homo sapiens, UniProt P12931); test: Inhibition of recombinant SRC (unknown origin) using casein as substrate assessed as incorporation of [gamma-33P]-ATP into substrate at 10 uM by radiometric assay; outline: as §1
[3] = target: T3, Insulin-like growth factor 1 receptor (Homo sapiens, UniProt P08069); test: Inhibition of recombinant IGF1R (unknown origin) using Poly (Glu,Tyr) 4:1 as substrate assessed as incorporation of [gamma-33P]-ATP into substrate at 10 uM by radiometric assay; outline: as §1
Focal adhesion kinase 1 [4] = target: T4, Focal adhesion kinase 1 (Homo sapiens, UniProt Q05397); test: Inhibition of recombinant FAK (unknown origin) assessed as incorporation of [gamma-33P]-ATP into substrate at 10 uM by radiometric assay; outline: as §1
Target sequence in this assay (Q05397 2-1052 limits assumed): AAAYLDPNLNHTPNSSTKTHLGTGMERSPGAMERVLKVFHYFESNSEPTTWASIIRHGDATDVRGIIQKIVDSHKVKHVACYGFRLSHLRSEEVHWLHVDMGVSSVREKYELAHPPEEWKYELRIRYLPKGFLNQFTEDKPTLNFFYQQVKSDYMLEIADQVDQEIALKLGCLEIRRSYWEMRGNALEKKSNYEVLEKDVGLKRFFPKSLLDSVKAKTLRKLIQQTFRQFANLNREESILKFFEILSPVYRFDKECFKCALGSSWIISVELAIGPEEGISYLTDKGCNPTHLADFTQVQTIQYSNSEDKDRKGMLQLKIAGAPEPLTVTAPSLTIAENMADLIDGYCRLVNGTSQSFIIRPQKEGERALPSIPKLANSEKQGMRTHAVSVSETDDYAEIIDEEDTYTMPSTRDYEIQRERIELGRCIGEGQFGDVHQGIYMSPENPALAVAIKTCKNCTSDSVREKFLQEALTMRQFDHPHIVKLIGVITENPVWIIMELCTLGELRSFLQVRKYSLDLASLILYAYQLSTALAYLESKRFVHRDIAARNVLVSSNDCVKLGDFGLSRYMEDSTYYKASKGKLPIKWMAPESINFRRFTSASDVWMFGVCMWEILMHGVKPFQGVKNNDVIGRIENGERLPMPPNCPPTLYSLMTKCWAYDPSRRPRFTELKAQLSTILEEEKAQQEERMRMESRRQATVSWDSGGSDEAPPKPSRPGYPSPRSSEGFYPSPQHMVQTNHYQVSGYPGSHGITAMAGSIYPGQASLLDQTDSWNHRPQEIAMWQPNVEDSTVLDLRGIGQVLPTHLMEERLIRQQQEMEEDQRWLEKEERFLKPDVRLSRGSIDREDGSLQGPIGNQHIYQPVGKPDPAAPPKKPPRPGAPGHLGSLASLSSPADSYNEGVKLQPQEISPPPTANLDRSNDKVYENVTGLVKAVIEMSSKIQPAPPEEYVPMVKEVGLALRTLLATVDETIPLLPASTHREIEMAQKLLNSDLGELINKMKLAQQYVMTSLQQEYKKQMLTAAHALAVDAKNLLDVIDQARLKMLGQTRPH

[5] = target: T5, ALK tyrosine kinase receptor (Homo sapiens, UniProt Q9UM73); test: Inhibition of recombinant ALK (unknown origin) assessed as incorporation of [gamma-33P]-ATP into substrate at 10 uM by radiometric assay; outline: as §1
Target sequence in this assay (Q9UM73 19-1620 limits assumed): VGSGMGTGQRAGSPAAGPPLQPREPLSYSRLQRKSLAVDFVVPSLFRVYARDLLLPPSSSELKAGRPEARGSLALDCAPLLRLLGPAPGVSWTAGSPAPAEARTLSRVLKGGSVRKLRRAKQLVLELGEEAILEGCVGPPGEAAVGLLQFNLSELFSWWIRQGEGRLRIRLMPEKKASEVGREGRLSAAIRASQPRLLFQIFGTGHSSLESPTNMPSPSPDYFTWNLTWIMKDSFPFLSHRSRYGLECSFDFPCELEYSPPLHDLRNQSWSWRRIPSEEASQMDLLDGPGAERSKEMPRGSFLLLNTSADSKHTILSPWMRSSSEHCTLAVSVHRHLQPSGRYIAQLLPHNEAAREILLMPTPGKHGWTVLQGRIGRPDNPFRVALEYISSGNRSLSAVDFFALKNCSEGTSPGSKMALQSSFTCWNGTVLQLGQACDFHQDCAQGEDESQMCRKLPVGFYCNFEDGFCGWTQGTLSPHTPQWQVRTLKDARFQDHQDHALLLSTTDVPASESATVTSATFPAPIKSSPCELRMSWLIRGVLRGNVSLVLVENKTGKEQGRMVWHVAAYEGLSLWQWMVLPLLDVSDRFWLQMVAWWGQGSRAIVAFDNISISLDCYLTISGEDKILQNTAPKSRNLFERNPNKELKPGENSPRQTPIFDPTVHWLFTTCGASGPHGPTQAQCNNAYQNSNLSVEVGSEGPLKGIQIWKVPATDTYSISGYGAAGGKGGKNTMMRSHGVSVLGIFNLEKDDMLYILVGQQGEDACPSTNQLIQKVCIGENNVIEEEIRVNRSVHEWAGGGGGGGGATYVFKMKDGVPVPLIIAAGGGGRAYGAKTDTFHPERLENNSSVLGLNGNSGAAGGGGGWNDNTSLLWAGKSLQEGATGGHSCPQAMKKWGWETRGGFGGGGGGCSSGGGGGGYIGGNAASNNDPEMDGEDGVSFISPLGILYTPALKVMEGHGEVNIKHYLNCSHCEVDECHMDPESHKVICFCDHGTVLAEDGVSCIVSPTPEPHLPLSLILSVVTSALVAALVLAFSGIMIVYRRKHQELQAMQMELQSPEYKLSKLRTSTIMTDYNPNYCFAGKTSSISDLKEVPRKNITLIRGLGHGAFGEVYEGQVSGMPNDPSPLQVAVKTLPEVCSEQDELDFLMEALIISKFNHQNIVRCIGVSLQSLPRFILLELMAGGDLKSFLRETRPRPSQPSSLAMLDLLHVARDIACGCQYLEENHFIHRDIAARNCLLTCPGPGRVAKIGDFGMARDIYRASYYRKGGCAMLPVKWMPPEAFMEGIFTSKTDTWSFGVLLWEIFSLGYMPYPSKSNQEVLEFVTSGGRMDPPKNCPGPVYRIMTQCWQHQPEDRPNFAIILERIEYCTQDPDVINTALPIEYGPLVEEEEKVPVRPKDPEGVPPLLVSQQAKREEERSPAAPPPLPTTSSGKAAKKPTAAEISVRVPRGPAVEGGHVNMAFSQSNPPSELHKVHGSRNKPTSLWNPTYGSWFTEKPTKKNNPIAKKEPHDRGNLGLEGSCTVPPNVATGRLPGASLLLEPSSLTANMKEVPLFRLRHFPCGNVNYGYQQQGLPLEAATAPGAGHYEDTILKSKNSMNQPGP

L5178Y = test: Cytotoxicity against mouse L5178Y cells assessed as growth inhibition by MTT assay; assay type: functional, cell-based
Outline: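 L5178Y mouse lymphoma cells; MTT microculture tetrazolium read-out, compared with untreated controls; media with 0.1% EGMME-DMSO as negative control; three independent experiments, each in triplicate.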

[6] = target: T1, Vascular endothelial growth factor receptor 2; test: Inhibition of recombinant VEGFR2 (unknown origin) using poly(Glu,Tyr)4:1 as substrate assessed as incorporation of [gamma-33P]-ATP into substrate by radiometric assay; outline: as §1
[7] = target: T2, Proto-oncogene tyrosine-protein kinase Src; test: Inhibition of recombinant SRC (unknown origin) using casein as substrate assessed as incorporation of [gamma-33P]-ATP into substrate by radiometric assay
[8] = target: Serine/threonine-protein kinase N1 (Homo sapiens, UniProt Q16512); test: Inhibition of recombinant PRK1 (unknown origin) using casein as substrate assessed as incorporation of [gamma-33P]-ATP into substrate by radiometric assay; outline: as §1
[9] = target: Serine/threonine-protein kinase PLK1 (Homo sapiens, UniProt P53350); test: Inhibition of recombinant PLK1 (unknown origin) using casein as substrate assessed as incorporation of [gamma-33P]-ATP into substrate by radiometric assay
Sequence of Serine/threonine-protein kinase PLK1 (P53350 whole entry): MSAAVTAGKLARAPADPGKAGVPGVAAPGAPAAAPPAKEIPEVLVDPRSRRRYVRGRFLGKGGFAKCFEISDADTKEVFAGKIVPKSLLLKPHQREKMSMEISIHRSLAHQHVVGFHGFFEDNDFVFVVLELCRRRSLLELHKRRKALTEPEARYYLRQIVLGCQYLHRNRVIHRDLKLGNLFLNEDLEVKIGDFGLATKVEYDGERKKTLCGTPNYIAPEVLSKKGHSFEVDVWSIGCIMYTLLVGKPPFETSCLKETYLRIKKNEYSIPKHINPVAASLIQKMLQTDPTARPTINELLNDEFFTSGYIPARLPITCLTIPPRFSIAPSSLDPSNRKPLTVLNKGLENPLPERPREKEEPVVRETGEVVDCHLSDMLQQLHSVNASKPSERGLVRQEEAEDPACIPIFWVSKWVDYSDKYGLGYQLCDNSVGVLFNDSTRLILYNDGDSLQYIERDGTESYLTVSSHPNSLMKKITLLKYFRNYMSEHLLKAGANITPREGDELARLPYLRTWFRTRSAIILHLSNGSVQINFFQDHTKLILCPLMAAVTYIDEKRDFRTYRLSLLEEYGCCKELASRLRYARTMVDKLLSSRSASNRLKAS

[10] = target: Serine/threonine-protein kinase pim-1 (Homo sapiens, UniProt P11309); test: Inhibition of recombinant PIM1 (unknown origin) assessed as incorporation of [gamma-33P]-ATP into substrate by radiometric assay; outline: as §1
[11] = target: Serine/threonine-protein kinase Nek6 (Homo sapiens, UniProt Q9HC98); test: Inhibition of recombinant NEK6 (unknown origin) assessed as incorporation of [gamma-33P]-ATP into substrate by radiometric assay; outline: as §1
[12] = target: T6, Serine/threonine-protein kinase Nek2 (Homo sapiens, UniProt P51955); test: Inhibition of recombinant NEK2 (unknown origin) assessed as incorporation of [gamma-33P]-ATP into substrate by radiometric assay
T6 sequence (P51955 whole entry): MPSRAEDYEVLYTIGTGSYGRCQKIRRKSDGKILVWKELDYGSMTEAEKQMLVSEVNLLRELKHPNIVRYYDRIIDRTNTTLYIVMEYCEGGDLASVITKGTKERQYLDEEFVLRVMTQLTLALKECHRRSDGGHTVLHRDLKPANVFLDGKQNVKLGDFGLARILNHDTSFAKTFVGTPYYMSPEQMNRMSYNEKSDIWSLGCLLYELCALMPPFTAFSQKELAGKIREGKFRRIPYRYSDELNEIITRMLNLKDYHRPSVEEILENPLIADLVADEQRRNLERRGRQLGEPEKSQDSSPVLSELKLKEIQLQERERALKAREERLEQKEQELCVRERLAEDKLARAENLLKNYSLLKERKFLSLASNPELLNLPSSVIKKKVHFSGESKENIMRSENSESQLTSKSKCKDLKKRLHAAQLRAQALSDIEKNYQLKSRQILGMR

[13] = target: Hepatocyte growth factor receptor (Homo sapiens, UniProt P08581); test: Inhibition of wild type MET (unknown origin) assessed as incorporation of [gamma-33P]-ATP into substrate by radiometric assay
Sequence of Hepatocyte growth factor receptor (P08581 whole entry): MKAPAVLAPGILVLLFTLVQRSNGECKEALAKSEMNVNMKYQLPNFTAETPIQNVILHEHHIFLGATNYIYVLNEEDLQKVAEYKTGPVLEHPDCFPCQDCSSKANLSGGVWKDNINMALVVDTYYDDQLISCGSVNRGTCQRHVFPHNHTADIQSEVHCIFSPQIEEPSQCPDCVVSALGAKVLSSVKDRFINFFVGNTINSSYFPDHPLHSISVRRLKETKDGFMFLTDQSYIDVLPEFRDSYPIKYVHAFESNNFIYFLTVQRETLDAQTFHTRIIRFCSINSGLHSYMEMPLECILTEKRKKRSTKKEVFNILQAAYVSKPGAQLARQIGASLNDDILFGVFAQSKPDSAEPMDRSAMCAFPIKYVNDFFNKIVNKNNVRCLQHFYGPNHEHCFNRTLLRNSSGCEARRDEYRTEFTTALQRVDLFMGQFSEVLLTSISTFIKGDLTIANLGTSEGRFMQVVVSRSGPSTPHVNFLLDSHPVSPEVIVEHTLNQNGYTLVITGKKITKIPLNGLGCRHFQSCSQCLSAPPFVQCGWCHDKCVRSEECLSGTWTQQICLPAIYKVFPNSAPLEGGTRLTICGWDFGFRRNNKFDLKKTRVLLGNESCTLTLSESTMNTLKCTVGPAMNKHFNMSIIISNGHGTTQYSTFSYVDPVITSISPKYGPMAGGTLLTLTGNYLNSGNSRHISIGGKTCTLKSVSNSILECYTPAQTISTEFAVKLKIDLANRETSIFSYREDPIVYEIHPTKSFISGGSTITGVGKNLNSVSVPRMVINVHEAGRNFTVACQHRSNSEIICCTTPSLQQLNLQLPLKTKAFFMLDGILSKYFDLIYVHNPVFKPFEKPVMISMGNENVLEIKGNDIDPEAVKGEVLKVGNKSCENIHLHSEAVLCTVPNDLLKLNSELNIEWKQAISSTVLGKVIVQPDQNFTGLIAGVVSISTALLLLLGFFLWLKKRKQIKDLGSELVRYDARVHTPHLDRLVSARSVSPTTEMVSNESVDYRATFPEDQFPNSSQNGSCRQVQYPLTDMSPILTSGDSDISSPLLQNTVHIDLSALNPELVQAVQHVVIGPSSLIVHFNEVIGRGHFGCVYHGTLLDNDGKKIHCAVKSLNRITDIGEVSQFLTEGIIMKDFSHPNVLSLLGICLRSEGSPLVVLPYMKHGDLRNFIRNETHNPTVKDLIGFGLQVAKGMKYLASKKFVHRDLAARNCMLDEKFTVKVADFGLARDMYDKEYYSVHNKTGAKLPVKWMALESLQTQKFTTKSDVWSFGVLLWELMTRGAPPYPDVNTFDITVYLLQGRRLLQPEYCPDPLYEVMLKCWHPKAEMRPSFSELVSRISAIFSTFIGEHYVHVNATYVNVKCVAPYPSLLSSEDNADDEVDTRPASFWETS

[14] = target: Dual specificity mitogen-activated protein kinase kinase 1 (Homo sapiens, UniProt Q02750); test: Inhibition of wild type MEK1 (unknown origin) assessed as incorporation of [gamma-33P]-ATP into substrate by radiometric assay
[15] = target: T3, Insulin-like growth factor 1 receptor; test: Inhibition of recombinant IGF1R (unknown origin) using Poly (Glu,Tyr) 4:1 as substrate assessed as incorporation of [gamma-33P]-ATP into substrate by radiometric assay
Focal adhesion kinase 1 [16] = target: T4, Focal adhesion kinase 1; test: Inhibition of recombinant FAK (unknown origin) assessed as incorporation of [gamma-33P]-ATP into substrate by radiometric assay; outline: as §1
[17] = target: T7, Tyrosine-protein kinase receptor UFO (Homo sapiens, UniProt P30530); test: Inhibition of recombinant AXL (unknown origin) assessed as incorporation of [gamma-33P]-ATP into substrate by radiometric assay
T7 sequence (P30530 whole entry): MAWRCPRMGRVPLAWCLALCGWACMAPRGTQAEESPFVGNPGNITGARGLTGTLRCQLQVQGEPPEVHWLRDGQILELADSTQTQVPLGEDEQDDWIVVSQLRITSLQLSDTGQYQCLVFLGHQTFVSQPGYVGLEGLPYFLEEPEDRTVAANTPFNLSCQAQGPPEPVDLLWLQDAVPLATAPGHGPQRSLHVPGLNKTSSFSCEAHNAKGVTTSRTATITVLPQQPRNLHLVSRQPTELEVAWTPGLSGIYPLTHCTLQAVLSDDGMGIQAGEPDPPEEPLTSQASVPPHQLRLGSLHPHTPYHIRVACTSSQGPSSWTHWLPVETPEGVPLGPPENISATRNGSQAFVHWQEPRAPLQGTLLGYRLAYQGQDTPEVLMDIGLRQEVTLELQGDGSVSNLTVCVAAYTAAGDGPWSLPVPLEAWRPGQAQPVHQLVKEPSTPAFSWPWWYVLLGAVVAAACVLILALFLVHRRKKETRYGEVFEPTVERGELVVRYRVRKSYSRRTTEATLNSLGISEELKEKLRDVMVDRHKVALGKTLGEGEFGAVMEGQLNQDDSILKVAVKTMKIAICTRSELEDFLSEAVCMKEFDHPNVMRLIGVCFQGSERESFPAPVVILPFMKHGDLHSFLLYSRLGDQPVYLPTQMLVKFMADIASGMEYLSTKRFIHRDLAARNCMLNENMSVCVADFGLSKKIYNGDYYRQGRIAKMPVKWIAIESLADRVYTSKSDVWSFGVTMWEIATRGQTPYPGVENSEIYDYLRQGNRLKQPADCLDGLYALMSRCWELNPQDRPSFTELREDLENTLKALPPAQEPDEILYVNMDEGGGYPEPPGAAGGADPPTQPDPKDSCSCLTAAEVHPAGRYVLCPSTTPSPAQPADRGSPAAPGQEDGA

Aurora kinase B = Aurora kinase B (Homo sapiens, UniProt Q96GD4); test: Inhibition of recombinant aurora kinase B (unknown origin) using tetra(LRRWSLG) as substrate assessed as incorporation of [gamma-33P]-ATP into substrate by radiometric assay
[18] = target: T8, NUAK family SNF1-like kinase 1 (Homo sapiens, UniProt O60285); test: Inhibition of recombinant ARK5 (unknown origin) assessed as incorporation of [gamma-33P]-ATP into substrate by radiometric assay; outline: as §1
T8 sequence (O60285 whole entry): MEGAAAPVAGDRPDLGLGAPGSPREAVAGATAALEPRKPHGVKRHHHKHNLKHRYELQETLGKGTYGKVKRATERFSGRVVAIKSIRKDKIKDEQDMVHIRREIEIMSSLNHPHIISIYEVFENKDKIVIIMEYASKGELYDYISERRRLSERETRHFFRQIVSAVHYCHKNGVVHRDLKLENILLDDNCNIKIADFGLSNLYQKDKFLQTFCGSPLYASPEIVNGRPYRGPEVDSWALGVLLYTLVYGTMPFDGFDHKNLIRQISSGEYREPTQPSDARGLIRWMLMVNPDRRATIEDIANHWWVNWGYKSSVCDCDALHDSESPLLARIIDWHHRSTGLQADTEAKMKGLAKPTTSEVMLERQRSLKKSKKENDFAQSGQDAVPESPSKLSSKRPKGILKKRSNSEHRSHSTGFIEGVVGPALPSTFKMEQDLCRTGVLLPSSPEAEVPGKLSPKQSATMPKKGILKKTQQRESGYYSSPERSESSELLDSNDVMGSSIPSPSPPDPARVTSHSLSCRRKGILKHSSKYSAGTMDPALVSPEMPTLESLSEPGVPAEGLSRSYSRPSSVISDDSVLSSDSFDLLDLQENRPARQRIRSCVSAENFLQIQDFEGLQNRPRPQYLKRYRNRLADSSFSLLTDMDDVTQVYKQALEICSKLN

[19] = target: T5, ALK tyrosine kinase receptor; test: Inhibition of recombinant ALK (unknown origin) assessed as incorporation of [gamma-33P]-ATP into substrate by radiometric assay
[20] = target: RAC-alpha serine/threonine-protein kinase (Homo sapiens, UniProt P31749); test: Inhibition of recombinant AKT1 (unknown origin) using GSK3 (14 to 27) as substrate assessed as incorporation of [gamma-33P]-ATP into substrate by radiometric assay; outline: as §1
Sequence of RAC-alpha serine/threonine-protein kinase (P31749 whole entry): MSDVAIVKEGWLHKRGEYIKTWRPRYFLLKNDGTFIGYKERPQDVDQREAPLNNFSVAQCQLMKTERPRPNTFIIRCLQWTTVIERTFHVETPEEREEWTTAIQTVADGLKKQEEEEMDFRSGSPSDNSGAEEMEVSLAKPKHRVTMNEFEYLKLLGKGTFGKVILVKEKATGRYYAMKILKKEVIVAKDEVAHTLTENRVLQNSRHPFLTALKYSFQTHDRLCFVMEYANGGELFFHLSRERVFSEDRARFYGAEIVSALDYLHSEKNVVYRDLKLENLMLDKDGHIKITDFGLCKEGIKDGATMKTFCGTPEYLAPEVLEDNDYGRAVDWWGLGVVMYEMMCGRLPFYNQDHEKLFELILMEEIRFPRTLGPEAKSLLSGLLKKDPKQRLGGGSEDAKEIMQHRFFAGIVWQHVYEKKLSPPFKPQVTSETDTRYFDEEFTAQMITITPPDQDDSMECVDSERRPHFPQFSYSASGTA

Row | SMILES | inhibition [1] | inhibition [2] | inhibition [3] | inhibition (Focal adhesion kinase 1 [4]) | inhibition [5] | IC50 (L5178Y) | IC50 [6] | IC50 [7] | IC50 [8] | IC50 [9] | IC50 [10] | IC50 [11] | IC50 [12] | IC50 [13] | IC50 [14] | IC50 [15] | IC50 (Focal adhesion kinase 1 [16]) | IC50 [17] | IC50 (Aurora kinase B) | IC50 [18] | other results
1 | CC1=CCC[C@H]2[C@](C)(CC3=C(O)C(=O)C=C(NCCc4c[nH]c5ccccc45)C3=O)[C@@H](C)CC[C@@]12C | Active | Active | Active | Active | Active | 3.7 µM | – | – | – | – | – | – | – | – | – | – | – | – | – | – | –
2 | CC1=CCC[C@H]2[C@](C)(CC3=C(O)C(=O)C=C(NCCC(C)C)C3=O)[C@@H](C)CC[C@@]12C | – | – | – | – | – | 1.3 µM | 2.22 µM | 2.2 µM | > 100 µM | 100 µM | 62.6 µM | 90.8 µM | 29.9 µM | 40.3 µM | > 100 µM | 1.94 µM | 3.03 µM | > 100 µM | 61 µM | > 100 µM | IC50 [19]: 0.97 µM; IC50 [20]: 73.2 µM
3 | COC(=O)c1cc(O)c(O)c(C[C@]2(C)[C@@H](C)CC[C@@]3(C)C(C)=CCC[C@@H]23)c1 | – | – | – | – | – | > 10 µM | 4.81 µM | 8.62 µM | > 100 µM | 21.7 µM | 20.3 µM | 7.72 µM | 14.7 µM | 3.12 µM | > 100 µM | 11.8 µM | 4.56 µM | 13.1 µM | 3.89 µM | 29.4 µM | IC50 [19]: 2.19 µM; IC50 [20]: 48.4 µM
4 | CC1=CCC[C@H]2[C@](C)(CC3=C(O)C(=O)C=C(NCCc4ccc(O)cc4)C3=O)[C@@H](C)CC[C@@]12C | Active | Active | Active | Active | Active | 1.7 µM | – | – | – | – | – | – | – | – | – | – | – | – | – | – | –
5 | CC1=CCC[C@H]2[C@](C)(CC3=C(O)C(=O)C=C(NCCc4ccccc4)C3=O)[C@@H](C)CC[C@@]12C | Active | Active | Active | Active | Active | 1.1 µM | – | – | – | – | – | – | – | – | – | – | – | – | – | – | –
6 | CC1=CCC[C@H]2[C@](C)(Cc3c4oc(C)nc4cc4nc(C)oc34)[C@@H](C)CC[C@@]12C | – | – | Active | Active | Active | > 10 µM | – | – | – | – | – | – | – | – | – | – | – | – | – | – | –
7 | COc1cc2nc(C)oc2c(C[C@]2(C)[C@@H](C)CC[C@@]3(C)C(C)=CCC[C@@H]23)c1O | – | – | – | – | – | > 10 µM | 3.66 µM | 19.7 µM | > 100 µM | > 100 µM | > 100 µM | > 100 µM | > 100 µM | > 100 µM | > 100 µM | 3.31 µM | 7.78 µM | 14.7 µM | > 100 µM | > 100 µM | IC50 [19]: 3.38 µM; IC50 [20]: > 100 µM
8 | CSCCCNC1=CC(=O)C(O)=C(C[C@]2(C)[C@@H](C)CC[C@@]3(C)C(C)=CCC[C@@H]23)C1=O | Active | Active | Active | Active | Active | 1.8 µM | – | – | – | – | – | – | – | – | – | – | – | – | – | – | –
